Data as given in ChEMBL document CHEMBL1132183 (J Med Chem, 1999).

Legend:
[1] = target: T1, Alpha-1B adrenergic receptor (Rattus norvegicus) (UniProt P15823); assay: Antagonism of Alpha-1B adrenergic receptor subtype (-)-phenylephrine-induced contraction of rat spleen; assay type: functional, tissue-based
T1 sequence (whole entry): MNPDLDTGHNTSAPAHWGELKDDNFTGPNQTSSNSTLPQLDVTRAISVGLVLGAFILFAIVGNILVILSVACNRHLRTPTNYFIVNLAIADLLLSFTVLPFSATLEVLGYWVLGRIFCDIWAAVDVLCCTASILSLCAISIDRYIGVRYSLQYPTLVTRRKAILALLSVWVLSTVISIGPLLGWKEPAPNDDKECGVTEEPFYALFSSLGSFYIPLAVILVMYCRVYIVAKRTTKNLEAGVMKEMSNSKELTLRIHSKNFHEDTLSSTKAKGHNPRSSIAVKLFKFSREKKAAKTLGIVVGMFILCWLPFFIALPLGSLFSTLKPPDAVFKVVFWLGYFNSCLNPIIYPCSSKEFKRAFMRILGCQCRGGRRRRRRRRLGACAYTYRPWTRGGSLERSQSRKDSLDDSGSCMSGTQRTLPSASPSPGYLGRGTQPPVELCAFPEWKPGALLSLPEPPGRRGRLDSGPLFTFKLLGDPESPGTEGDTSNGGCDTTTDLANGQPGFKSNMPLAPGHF
Procedure, shortened: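 Rat spleen, isometric cumulative (–)-phenylephrine curves at 30-min intervals; first discarded, second taken as control. Antagonist was equilibrated 30 min before the next curve.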

[2] = target: T2, Alpha-1A adrenergic receptor (Rattus norvegicus) (UniProt P43140); assay: Antagonist activity against Alpha-1A adrenergic receptor (-)-noradrenaline-induced contraction of rat prostatic vas deferens; assay type: functional, tissue-based
T2 sequence (whole entry): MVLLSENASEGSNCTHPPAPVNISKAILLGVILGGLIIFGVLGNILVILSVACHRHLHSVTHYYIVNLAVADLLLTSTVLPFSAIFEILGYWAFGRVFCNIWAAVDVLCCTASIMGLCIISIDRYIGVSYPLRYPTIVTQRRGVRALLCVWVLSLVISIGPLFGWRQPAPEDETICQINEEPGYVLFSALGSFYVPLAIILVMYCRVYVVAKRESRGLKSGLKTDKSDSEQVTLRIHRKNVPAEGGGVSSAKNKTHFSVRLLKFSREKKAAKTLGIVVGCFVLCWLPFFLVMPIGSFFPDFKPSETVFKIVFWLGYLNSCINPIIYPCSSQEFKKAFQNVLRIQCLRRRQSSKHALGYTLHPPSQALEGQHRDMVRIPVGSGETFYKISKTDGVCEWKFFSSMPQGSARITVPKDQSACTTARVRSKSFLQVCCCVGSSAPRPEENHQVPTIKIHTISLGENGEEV
Procedure, shortened: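 Isolated rat prostatic vas deferens with 0.01 μM desipramine in the bath. Isotonic cumulative (–)-noradrenaline curves were run at 30-min intervals: first discarded, second as control, then antagonist equilibrated 30 min before a new curve. pKb by Arunlakshana–Schild from dose ratios of EC50, at 2–3 antagonist concentrations, each tested four times.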

[3] = target: T3, Alpha-1D adrenergic receptor (Rattus norvegicus) (UniProt P23944); assay: Alpha-1D adrenergic receptor subtype blocking activity (antagonism) against (-)-noradrenaline-induced contraction of rat thoracic aorta.; assay type: functional, tissue-based
T3 sequence (whole entry): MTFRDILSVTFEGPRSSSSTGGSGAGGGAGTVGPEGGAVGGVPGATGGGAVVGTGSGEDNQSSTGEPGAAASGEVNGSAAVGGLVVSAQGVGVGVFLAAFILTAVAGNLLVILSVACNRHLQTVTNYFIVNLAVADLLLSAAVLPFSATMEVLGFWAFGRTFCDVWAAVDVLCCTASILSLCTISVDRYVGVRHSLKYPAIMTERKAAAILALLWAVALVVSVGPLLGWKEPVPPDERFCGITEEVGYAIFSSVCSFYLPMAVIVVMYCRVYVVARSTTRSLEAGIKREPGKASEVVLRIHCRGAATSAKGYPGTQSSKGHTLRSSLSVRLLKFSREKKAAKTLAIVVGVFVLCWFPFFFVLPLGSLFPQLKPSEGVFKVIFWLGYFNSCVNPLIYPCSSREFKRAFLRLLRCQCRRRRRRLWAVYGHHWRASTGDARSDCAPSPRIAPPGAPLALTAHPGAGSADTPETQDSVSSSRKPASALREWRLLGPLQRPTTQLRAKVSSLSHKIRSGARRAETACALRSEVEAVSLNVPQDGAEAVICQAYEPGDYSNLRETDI
Procedure, shortened: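 Helicoidal strips of rat thoracic aorta under 1 g tension, bath with 0.01 μM desipramine and 1 μM (±)-propranolol, equilibrated ≥1 h. Cumulative (–)-noradrenaline curves at 30-min intervals: first two discarded, third as control, fourth after 30-min antagonist exposure. pKb by Arunlakshana–Schild from EC50 dose ratios at 2–3 antagonist concentrations, each tested four times.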

[4] = target: T4, 5-hydroxytryptamine receptor 1A (Homo sapiens, UniProt P08908); assay: Displacement of [3H]8-hydroxy-2-(di-n-propylamino)tetralin from human 5-hydroxytryptamine 1A receptor
T4 sequence (P08908 whole entry): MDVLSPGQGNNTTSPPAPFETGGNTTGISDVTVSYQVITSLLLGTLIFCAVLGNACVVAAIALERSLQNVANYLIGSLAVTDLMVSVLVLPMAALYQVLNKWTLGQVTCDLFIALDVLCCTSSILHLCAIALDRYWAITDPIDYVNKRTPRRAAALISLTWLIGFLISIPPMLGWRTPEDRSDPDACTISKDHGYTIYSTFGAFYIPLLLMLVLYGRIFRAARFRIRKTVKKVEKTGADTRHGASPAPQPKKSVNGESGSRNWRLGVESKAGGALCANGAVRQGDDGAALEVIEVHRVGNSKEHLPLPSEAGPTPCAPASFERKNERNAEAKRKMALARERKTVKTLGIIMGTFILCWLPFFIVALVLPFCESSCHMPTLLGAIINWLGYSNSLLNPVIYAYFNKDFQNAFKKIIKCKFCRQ
Procedure, shortened: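 Membranes of HeLa cells stably transfected with human 5-HT1A (genomic clone G-21), in 50 mM Tris-HCl pH 7.4, 2.5 mM MgCl2, 10 μM pargiline. […] Nonspecific binding defined with 10 μM 5-HT. Filtration, scintillation counting. Ki by Cheng–Prusoff; 2–3 experiments in triplicate.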

[5] = target: T5, Alpha-1A adrenergic receptor (Homo sapiens, UniProt P35348); assay: Displacement of [3H]prazosin from human cloned Alpha-1A adrenergic receptor
T5 sequence (P35348 whole entry): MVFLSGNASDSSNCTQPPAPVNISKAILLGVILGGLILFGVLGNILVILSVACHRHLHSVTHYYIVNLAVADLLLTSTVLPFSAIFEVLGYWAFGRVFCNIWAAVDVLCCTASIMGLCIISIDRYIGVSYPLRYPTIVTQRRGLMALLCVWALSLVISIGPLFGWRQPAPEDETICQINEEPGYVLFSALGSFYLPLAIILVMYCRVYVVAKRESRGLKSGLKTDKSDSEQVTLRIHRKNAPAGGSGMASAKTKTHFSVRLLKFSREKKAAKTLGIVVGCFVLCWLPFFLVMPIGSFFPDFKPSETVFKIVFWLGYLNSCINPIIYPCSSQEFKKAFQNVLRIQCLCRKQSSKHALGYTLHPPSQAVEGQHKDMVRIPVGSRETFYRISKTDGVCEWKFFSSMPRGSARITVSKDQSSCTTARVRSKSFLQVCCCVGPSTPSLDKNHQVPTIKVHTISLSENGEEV
Procedure, shortened: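 CHO cells stably transfected with each human α1 subtype; 30 μg membrane protein in 50 mM Tris-HCl pH 7.4 with 0.1–0.4 nM [3H]prazosin, 30 min at 25 °C. Competitors 1 pM–10 μM. Nonspecific binding defined with 10 μM phentolamine. Filtration, scintillation counting. Ki by Cheng–Prusoff; 2–3 experiments in triplicate.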

[6] = target: Serotonin 2 (5-HT2) receptor (Rattus norvegicus, UniProt P30994+P08909+P14842); assay: Displacement of [3H]ketanserin from rat brain 5-hydroxytryptamine 2 receptor
Procedure, shortened: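 Rat cerebral cortex membranes (male Sprague–Dawley) in Tris-HCl pH 7.4 with 10 μM pargiline and 0.1% ascorbic acid were incubated 20 min at 37 °C with 0.7–1.3 nM [3H]ketanserin (5-HT2A). Nonspecific binding was defined by 2 μM ketanserin. Bound label was counted after filtration, and Ki was derived by Cheng–Prusoff.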

Row | SMILES | pKb [1] | pKb [2] | pKb [3] | Ki [4] [nM] | Ki [5] [nM] | Log Ki [6]
1 | COc1cccc(OC)c1O[C@@H]1CCC(NCC2COc3ccccc3O2)C1O (stereo in doubt; 7) [listing 1 of 2 here] | 6.27 | 5.89 | 7.32 |  |  | 
2 | COc1cccc(OC)c1O[C@@H]1CCC(NCC2COc3ccccc3O2)C1O (stereo in doubt; 7) [listing 2 of 2 here] |  |  |  | 50.1 |  | 
3 | COc1cccc(OC)c1OCCNCC1COc2ccccc2O1 (stereo not drawn) | 8.21 | 9.36 | 8.6 | 2.09 | 0.427 | -6
4 | COc1cccc(OC)c1O[C@@H]1CCC(NCC2COc3ccccc3O2)C1O (stereo in doubt; 8) [listing 1 of 2 here] |  |  |  | 33.9 |  | 
5 | OC1C(NCC2COc3ccccc3O2)CC[C@H]1Oc1ccccc1 (stereo in doubt; 4) | 6.47 | 5.7 | 7.85 |  |  | 
6 | OC1C(NCC2COc3ccccc3O2)CC[C@H]1Oc1ccccc1 (stereo in doubt; 3) | 6.45 | 5.48 | 7.66 |  |  | 
7 | COc1cccc(OC)c1O[C@@H]1CCC(NCC2COc3ccccc3O2)C1O (stereo in doubt; 8) [listing 2 of 2 here] | 6.17 | 5.79 | 6.94 |  |  | 

Further lines, with some results ahead:

Row | pKb [1] | pKb [2] | pKb [3] | Ki [4] [nM] | SMILES | Ki [5] [nM] | Log Ki [6]
8 |  |  |  | 24.5 | COc1ccccc1O[C@@H]1CCC(NCC2COc3ccccc3O2)C1O (stereo in doubt; 5) [listing 1 of 2 here] |  | 
9 |  |  |  | 26.9 | COc1ccccc1O[C@@H]1CCC(NCC2COc3ccccc3O2)C1O (stereo in doubt; 6) [listing 1 of 2 here] |  | 
10 | 6.8 | 6.56 | 7.3 |  | COc1ccccc1O[C@@H]1CCC(NCC2COc3ccccc3O2)C1O (stereo in doubt; 6) [listing 2 of 2 here] |  | 
11 | 6.24 | 5.68 | 7.15 |  | COc1ccccc1O[C@@H]1CCC(NCC2COc3ccccc3O2)C1O (stereo in doubt; 5) [listing 2 of 2 here] |  | 
